From PMC4846294 (Bioorganic & medicinal chemistry, 2016)
“Also recorded” adds a separate entry of the source. Read-outs that look alike come from different tables or passages of the source. Blank lines part the entries; values can stand above or below the molecule they belong to.

Experiments:
[1] = target: T1, LAP (from porcine kidney microsomes) (Sus scrofa, UniProt P15145); assay: In vitro LAP cleavage assay; assay type: in vitro ADME; conditions: for Specific Activity of LAP: rate study; for Specific Activity of LAP / % Cleavage by LAP: pH 7.2, 37 °C; for % Cleavage by LAP: area ratio of parent drug and prodrug (HPLC); for Cleavage rate relative to corresponding serinamide analogue: glycinamide versus serinamide prodrug of the same isomer; for Cleavage with a large amount of LAP (in words): 1.5 units of LAP
T1 sequence (P15145 1-963): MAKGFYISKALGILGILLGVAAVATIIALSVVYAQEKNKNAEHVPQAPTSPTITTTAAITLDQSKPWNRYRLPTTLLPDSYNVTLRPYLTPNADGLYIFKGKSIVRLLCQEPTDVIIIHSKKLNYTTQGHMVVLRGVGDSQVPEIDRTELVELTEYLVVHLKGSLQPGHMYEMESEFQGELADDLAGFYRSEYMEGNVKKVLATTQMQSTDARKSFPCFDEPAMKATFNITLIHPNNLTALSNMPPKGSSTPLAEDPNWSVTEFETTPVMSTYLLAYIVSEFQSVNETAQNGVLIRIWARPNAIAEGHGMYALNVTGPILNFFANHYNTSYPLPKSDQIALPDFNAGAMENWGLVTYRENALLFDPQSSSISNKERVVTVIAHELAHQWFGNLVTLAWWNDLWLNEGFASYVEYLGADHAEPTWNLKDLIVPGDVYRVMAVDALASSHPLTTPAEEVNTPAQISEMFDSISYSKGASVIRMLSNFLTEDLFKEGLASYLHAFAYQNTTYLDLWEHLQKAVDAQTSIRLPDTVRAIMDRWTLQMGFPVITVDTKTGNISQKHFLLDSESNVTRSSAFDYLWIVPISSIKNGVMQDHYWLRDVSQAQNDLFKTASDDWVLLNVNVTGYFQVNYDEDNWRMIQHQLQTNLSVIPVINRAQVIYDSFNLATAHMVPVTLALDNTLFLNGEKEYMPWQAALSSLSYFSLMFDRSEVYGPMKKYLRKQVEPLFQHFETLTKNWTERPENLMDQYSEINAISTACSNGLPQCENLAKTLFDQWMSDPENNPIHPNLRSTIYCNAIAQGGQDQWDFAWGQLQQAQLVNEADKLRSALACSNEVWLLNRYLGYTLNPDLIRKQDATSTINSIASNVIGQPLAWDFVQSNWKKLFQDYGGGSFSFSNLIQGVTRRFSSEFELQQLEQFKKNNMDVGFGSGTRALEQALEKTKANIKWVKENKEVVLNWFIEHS

[2] = tested on: MDA-MB-231-luc human breast tumor; assay: In vivo dynamic bioluminescence imaging; design: species or system SCID mice; conditions: for BLI signal compared with baseline (significance): 4 h and 24 h
[3] = tested on: human cancer cell lines [SK-OV-3 (ovarian), NCI-H460 (lung), and DU-145 (prostate)]; assay: SRB cytotoxicity, stated across all three cell lines; assay type: cell-based; conditions: for GI50 values described in words: parent drugs, three cell lines
[4] = tested on: HUVECs; assay: In vitro HUVEC tubule disruption assay; assay type: cell-based, human; conditions: for Disruption of capillary-like network of tubules (HUVECs): concentration of 0.1 μM; for Disruption of HUVEC tubular network on matrigel: concentration of 1.0 μM
In short: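 HUVECs (124,000 cells in M200 growth factors) plated on Matrigel (9.5 mg/mL) that had been pre-set 60 min at 37 °C; cells incubated 16 h at 37 °C to form tubule network. Test compound then added at 0.01, 0.1 or 1.0 μM. Network photographed, 9 fields/well, 40x objective.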

[5] = tested on: HUVECs; conditions: cited from earlier work
[6] = tested on: NCI-H460 (lung); assay: SRB cytotoxicity assay, NCI-H460; assay type: cell-based, human; conditions: read-out: GI50 SRB Assay NCI-H460; 48 h treatment; average of n ≥ 3
[7] = tested on: DU-145 (prostate); assay: SRB cytotoxicity assay, DU-145; assay type: cell-based, human; conditions: read-out: GI50 SRB Assay DU-145; 48 h treatment; average of n ≥ 3
[8] = tested on: tubulin; assay: Colchicine binding assay; conditions: inhibitor 5 μM; 1.0 μM tubulin, 5.0 μM [3H]colchicine
[9] = tested on: SK-OV-3 (ovarian); assay: SRB cytotoxicity assay, SK-OV-3; assay type: cell-based, human; conditions: read-out: GI50 SRB Assay SK-OV-3; 48 h treatment; average of n ≥ 3

Molecule: COc1ccc(/C=C/c2cc(OC)c(OC)c(OC)c2)c(NC(=O)C(N)CO)c1.Cl (stereo in doubt) [Compound 17, (S,E)-2-amino-3-hydroxy-N-(5-methoxy-2-(3,4,5-trimethoxystyryl)phenyl)propanamide hydrochloride]
- Cleavage by LAP (in words) [1]: effectively cleaved

Molecule: COc1ccc(/C=C\c2cc(OC)c(OC)c(OC)c2)cc1NC(=O)[C@@H](N)CO.Cl [AVE8062, reference compound]
- Cleavage by LAP (in words) [1]: effectively cleaved

Molecule: COc1ccc(/C=C\c2cc(OC)c(OC)c(OC)c2)cc1OP(=O)(O)O [CA4P, combretastatin A-4 phosphate, reference compound]
- BLI signal compared with baseline (significance) ([2]; CA4P 120 mg/kg ip): significantly less signal
- BLI signal versus saline control (significance) ([2]; CA4P 120 mg/kg ip, p<0.05): significantly different from saline

Molecule: COc1ccc(/C=C\c2cc(OC)c(OC)c(OC)c2)c(N)c1 [Compound 7, (Z)-2-(2′-amino-4′-methoxyphenyl)-1-(3,4,5-trimethoxyphenyl)ethene]
- GI50 values described in words [3]: highly potent

Molecule: COc1ccc(/C=C\c2cc(OC)c(OC)c(OC)c2)c(N)c1N [Compound 8, (Z)-2-(2′,3′-Diamino-4′-methoxyphenyl)-1-(3,4,5-trimethoxyphenyl)ethene]
- GI50 values described in words [3]: highly potent
- Disruption of capillary-like network of tubules (HUVECs) [4]: significant disruption
- Disruption of HUVEC tubular network on matrigel [4]: extensive disruption

Molecule: COc1ccc(/C=C\c2cc(OC)c(OC)c(OC)c2)c(N)c1N.Cl [Compound 10, (Z)-2-(2′,3′-Diamine hydrochloride-4′-methoxyphenyl)-1-(3,4,5-trimethoxyphenyl)ethene]
- Reduction in light emission (BLI) relative to baseline ([2]; 80 mg/kg ip, 2 h post treatment, 17 min time-point): approximately 95%
- Reduction in bioluminescence compared to saline control ([2]; 80 mg/kg, 2 h post treatment): greater than 95%
- Disruption of capillary-like network of tubules (HUVECs) [4]: significant disruption
- Disruption of HUVEC tubular network on matrigel [4]: extensive disruption

Molecule: COc1ccc(/C=C\c2cc(OC)c(OC)c(OC)c2)c(NC(=O)[C@@H](N)CO)c1.Cl [Compound 15, (S,Z)-2-amino-3-hydroxy-N-(5-methoxy-2-(3,4,5-trimethoxystyryl)phenyl)propanamide hydrochloride]
- Cytotoxicity against selected human cancer cell lines (in words) [3]: significant cytotoxicity
- Cleavage by LAP (in words) [1]: effectively cleaved
- Specific Activity of LAP [1]: 1.2 μM/min/enzyme unit

- % Cleavage by LAP [1]: 100%
- Cleavage rate relative to corresponding serinamide analogue [1]: 150 times
- Specific Activity of LAP [1]: 180 μM/min/enzyme unit
Molecule: COc1ccc(/C=C\c2cc(OC)c(OC)c(OC)c2)c(NC(=O)CN)c1.Cl [Compound 16, (Z)-2-amino-N-(5-methoxy-2-(3,4,5-trimethoxystyryl)phenyl)acetamide hydrochloride]
- Cytotoxicity against selected human cancer cell lines (in words) [3]: significant cytotoxicity
- Cleavage by LAP (in words) [1]: quantitative cleavage; also recorded: quantitatively cleaved

- % Cleavage by LAP [1]: 100%
- Cleavage rate relative to corresponding serinamide analogue [1]: more than 100 times
Molecule: COc1ccc(/C=C/c2cc(OC)c(OC)c(OC)c2)c(NC(=O)CN)c1.Cl [Compound 18, (E)-2-amino-N-(5-methoxy-2-(3,4,5-trimethoxystyryl)phenyl)acetamide hydrochloride]
- Cytotoxicity against selected human cancer cell lines (in words) [3]: more cytotoxic than the corresponding serinamide AAPC 17
- Cleavage by LAP (in words) [1]: quantitative cleavage; also recorded: quantitatively cleaved

Molecule: COc1ccc(/C=C\c2cc(OC)c(OC)c(OC)c2)c(NC(=O)[C@@H](N)CO)c1NC(=O)[C@@H](N)CO [Compound 22, (2S, 2'S)-N, N’-(3-methoxy-6-((Z)-3,4,5-trimethoxystyryl)-1,2-phenylene)bis(2-amino-3-hydroxypropanamide)]
- Cleavage by LAP (in words) [1]: resistant to LAP mediated cleavage
- Cleavage with a large amount of LAP (in words) [1]: did not result in any observable cleavage

Molecule: COc1ccc(/C=C\c2cc(OC)c(OC)c(OC)c2)c(NC(=O)[C@@H](N)CO)c1NC(=O)[C@@H](N)CO.Cl.Cl [Compound 23, (2S, 2'S)-N, N’-(3-methoxy-6-((Z)-3,4,5-trimethoxystyryl)-1,2-phenylene)bis(2-amino-3-hydroxypropanamide) dihydrochloride]
- Cleavage by LAP (in words) [1]: resistant to LAP mediated cleavage
- Cleavage with a large amount of LAP (in words) [1]: did not result in any observable cleavage

Molecule: COc1ccc(/C=C\c2cc(OC)c(OC)c(OC)c2)c(NC(=O)CN)c1NC(=O)CN.Cl.Cl [Compound 24, (Z)-N,N'-(3-methoxy-6-(3,4,5-trimethoxystyryl)-1,2-phenylene)bis(2-aminoacetamide)]
- Cleavage by LAP (in words) [1]: resistant to LAP mediated cleavage
- Disappearance of the prodrug on LAP treatment ([1]; LAP 0.12 units, by 25 h): greater than 95%
- % Cleavage by LAP [1]: <10-90%

Molecule: COc1ccc2c(c1N)CCCC=C2c1cc(OC)c(OC)c(OC)c1 [Compound 33, 1-Amino-2-methoxy-5-(3’,4’,5’-trimethoxyphenyl)-benzosuber-5-ene]
- GI50 values described in words [3]: highly potent
- HUVEC tubule disruption and cell rounding effect ([5]; 0.1 μM): significant tubule disruption and cell rounding effect
- HUVEC tubule disruption and cell rounding effect ([5]; 1 μM): greatly enhanced
- HUVEC tube disruption and cell rounding capability [5]: robust tubule disruption

- % Cleavage by LAP [1]: < 10%
Molecule: COc1ccc2c(c1NC(=O)[C@@H](N)CO)CCC=C2c1cc(OC)c(OC)c(OC)c1.Cl [Compound 38, (S)-2-Amino-3-hydroxy-N-(2-methoxy-5-(3,4,5-trimethoxyphenyl)-7,8-dihydronaphthalen-1-yl)propanamide hydrochloride]

Molecule: COc1ccc2c(c1NC(=O)[C@@H](N)CO)CCCC=C2c1cc(OC)c(OC)c(OC)c1.Cl [Compound 39, (S)-2-Amino-3-hydroxy-N-(3-methoxy-9-(3,4,5-trimethoxyphenyl)-6,7-dihydro-5H-benzo[7]annulen-4-yl)propanamide hydrochloride]
- % Cleavage by LAP [1]: < 10%
- GI50 [6]: 53800 ± 864 nM
- GI50 [7]: 69400 ± 31300 nM

Molecule: COc1ccc2c(c1NC(=O)CN)CCC=C2c1cc(OC)c(OC)c(OC)c1.Cl [Compound 44, 2-Amino-N-(2-methoxy-5-(3,4,5-trimethoxyphenyl)-7,8-dihydronaphthalen-1-yl)acetamide hydrochloride]
- % Cleavage by LAP [1]: 100%
- Specific Activity of LAP [1]: 15.5 μM/min/enzyme unit
- BLI signal versus saline control (significance) ([2]; 5 mg/kg ip, 4 h time point): not significantly different from saline control
- BLI signal versus saline control (significance) ([2]; 15 mg/kg ip, p<0.05): significantly different from saline
- BLI signal compared with baseline (significance) ([2]; 10 or 15 mg/kg ip): significantly less signal

Molecule: COc1ccc2c(c1NC(=O)CN)CCCC=C2c1cc(OC)c(OC)c(OC)c1.Cl [Compound 45, 2-Amino-N-(3-methoxy-9-(3,4,5-trimethoxyphenyl)-6,7-dihydro-5H-benzo[7]annulen-4-yl)acetamide hydrochloride]
- % Cleavage by LAP [1]: 100%

Molecule: (Z)-2-(2'-Methoxy-4'-aminophenyl)-1-(3,4,5-trimethoxyphenyl)ethene hydrochloride [Compound 9]
- Inhibition of Colchicine Binding (% Inhibition±SD) [8]: 75±0.90%
- GI50 [9]: 7.35 ± 3.5 nM
- GI50 [6]: 26.3 ± 16.1 nM
- GI50 [7]: 28.5 ± 23.2 nM
